Data: ChEMBL document CHEMBL4038284, “Synthesis of novel quinoline-based 4,5-dihydro-1H-pyrazoles as potential anticancer, antifungal, antibacterial and antiprotozoal agents” (Eur J Med Chem, 2017)
Converted amounts (≈) assume the structure as drawn. The source made the active and inactive calls. The rule behind the calls is not given here.

Columns and labels:
CAKI-1 = assay: Growth inhibition of human Caki1 cells at 10 uM incubated for 48 hrs by sulforhodamine B assay; assay type: functional, cell-based
Summary of the method: (§1)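 NCI 60-cell-line screen at a single 10 µM dose. Cells in RPMI-1640 with 5% FBS and 2 mM L-glutamine, pre-incubated 24 h, then treated for 48 h at 37 °C. TCA fixation, sulforhodamine B staining, absorbance at 515 nm. Percentage growth calculated against time-zero and untreated controls.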

Cryptococcus neoformans [1] = assay: Growth inhibition of Cryptococcus neoformans ATCC 32264 at 250 ug/ml incubated for 48 hrs under dark condition by broth microdilution method relative to control; assay type: functional; settings: ATCC 32264, 48 h, read-out: GI
Summary of the method: (§2)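 CLSI M27-A3 broth microdilution in RPMI-1640, DMSO ≤1%. Inoculum 1-5 × 10^3 CFU/mL. Incubated 48 h at 30 °C, dark. % inhibition = 100 − (OD405 test − sterility control)/(OD405 growth control − sterility control), with growth and sterility control wells. Triplicate.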

Klebsiella pneumoniae [2] = assay: Antibacterial activity against ESBL positive Klebsiella pneumoniae ATCC 700603 after 24 hrs by resazurin dye based microdilution assay; assay type: functional; settings: Klebsiella pneumoniae, 700603, 24 h
Summary of the method: (§3)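 MIC taken as the lowest concentration giving visible inhibition and/or by resazurin (1 mg/mL). Gentamicin was the control. Run in duplicate, repeated at least three times.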

EKVX = assay: Growth inhibition of human EKVX cells at 10 uM incubated for 48 hrs by sulforhodamine B assay; assay type: functional, cell-based; summary of the method: as §1
Staphylococcus aureus [3] = assay: Antibacterial activity against methicillin-resistant Staphylococcus aureus ATCC 43300 after 24 hrs by resazurin dye based microdilution assay; assay type: functional; settings: ATCC 43300, 24 h
Summary of the method: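 Broth microdilution in Mueller Hinton broth, inoculum 5 × 10^5 – 8 × 10^5. Compound stocks diluted in MHB with 5% DMSO and 0.1% Tween 80. Incubation 24 h at 35-37 °C. MIC is the lowest concentration with visible growth inhibition and/or by resazurin (1 mg/mL) read-out. Gentamicin as control. Run in duplicate, replicated at least three times.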

NCI-H226 = assay: Growth inhibition of human NCI-H226 cells at 10 uM incubated for 48 hrs by sulforhodamine B assay; assay type: functional, cell-based
Summary of the method: (§4)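 NCI 60-line panel, single 10 μM dose. Cells were grown in RPMI-1640 with 5% FBS and 2 mM L-glutamine and pre-incubated 24 h before compound addition (DMSO stock). Exposure was 48 h at 37 °C, 5% CO2. Cells were fixed with cold TCA (10% final), stained with 0.4% SRB, bound dye dissolved in 10 mM Tris base, A515 read. Growth was taken relative to time-zero and untreated control plates.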

Klebsiella pneumoniae [4] = assay: Antibacterial activity against carbapenemase positive Klebsiella pneumoniae BAA 1705 after 24 hrs by resazurin dye based microdilution assay; assay type: functional; settings: BAA 1705, 24 h; summary of the method: as §3
Candida albicans [5] = assay: Growth inhibition of Candida albicans ATCC 10231 at 31.25 ug/ml incubated for 48 hrs under dark condition by broth microdilution method relative to control; assay type: functional; settings: ATCC 10231, 48 h, read-out: GI; summary of the method: as §2
CCRF-CEM = assay: Growth inhibition of human CCRF-CEM cells at 10 uM incubated for 48 hrs by sulforhodamine B assay; assay type: functional, cell-based; summary of the method: as §1
ACHN = assay: Growth inhibition of human ACHN cells at 10 uM incubated for 48 hrs by sulforhodamine B assay; assay type: functional, cell-based; summary of the method: as §1
Pseudomonas aeruginosa = assay: Antibacterial activity against Pseudomonas aeruginosa ATCC 27853 after 24 hrs by resazurin dye based microdilution assay; assay type: functional; settings: ATCC 27853, 24 h; summary of the method: as §3
HCT-15 = assay: Growth inhibition of human HCT15 cells at 10 uM incubated for 48 hrs by sulforhodamine B assay; assay type: functional, cell-based; summary of the method: as §1
Malme-3M = assay: Growth inhibition of human MALME-3M cells at 10 uM incubated for 48 hrs by sulforhodamine B assay; assay type: functional, cell-based; summary of the method: as §4
786-0 = assay: Growth inhibition of human 786-0 cells at 10 uM incubated for 48 hrs by sulforhodamine B assay; assay type: functional, cell-based; summary of the method: as §1
NCI/ADR-RES = assay: Growth inhibition of human NCI/ADR-RES cells at 10 uM incubated for 48 hrs by sulforhodamine B assay; assay type: functional, cell-based; summary of the method: as §4
Cryptococcus neoformans [6] = assay: Growth inhibition of Cryptococcus neoformans ATCC 32264 at 7.8 ug/ml incubated for 48 hrs under dark condition by broth microdilution method relative to control; assay type: functional; settings: ATCC 32264, 48 h, read-out: GI; summary of the method: as §2
SF-539 = assay: Growth inhibition of human SF539 cells at 10 uM incubated for 48 hrs by sulforhodamine B assay; assay type: functional, cell-based; summary of the method: as §4
KM12 = assay: Growth inhibition of human KM12 cells at 10 uM incubated for 48 hrs by sulforhodamine B assay; assay type: functional, cell-based; summary of the method: as §4
HL-60(TB) = assay: Growth inhibition of human HL-60(TB) cells at 10 uM incubated for 48 hrs by sulforhodamine B assay; assay type: functional, cell-based
Summary of the method: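 NCI 60-line single-dose screen at 10 μM, 48 h. Cells in RPMI-1640 with 5% FBS and 2 mM L-glutamine at 37 °C, 5% CO2. Growth measured by TCA fixation and SRB staining (515 nm), relative to time-zero and untreated control wells.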

Staphylococcus aureus [7] = assay: Antibacterial activity against vancomycin-intermediate Staphylococcus aureus after 24 hrs by resazurin dye based microdilution assay; assay type: functional; summary of the method: as §3
Cryptococcus neoformans [8] = assay: Growth inhibition of Cryptococcus neoformans ATCC 32264 at 62.5 ug/ml incubated for 48 hrs under dark condition by broth microdilution method relative to control; assay type: functional; settings: ATCC 32264, 48 h, read-out: GI; summary of the method: as §2
Plasmodium falciparum = assay: Antiplasmodial activity against chloroquine-sensitive Plasmodium falciparum 3D7 assessed as reduction in parasitic LDH activity after 48 hrs by Malstat reagent based […] method; assay type: functional; settings: 3D7, 48 h
Summary of the method: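 Unsynchronized P. falciparum 3D7 at 0.5% parasitemia and 1% hematocrit in RPMI with 3% Albumax II. Exposed to 100, 25, 6.25 and 1.56 µg/mL for 48 h at 37 °C under 90% N2/5% CO2/5% O2. After three freeze-thaw cycles, LDH measured with Malstat and NBT/PES, 1 h in the dark, read at 650 nm. IC50 by Probit; triplicate, ≥2 experiments.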

Cryptococcus neoformans [9] = assay: Growth inhibition of Cryptococcus neoformans ATCC 32264 at 125 ug/ml incubated for 48 hrs under dark condition by broth microdilution method relative to control; assay type: functional; settings: ATCC 32264, 48 h, read-out: GI; summary of the method: as §2
LOX IMVI = assay: Growth inhibition of human LOXIMVI cells at 10 uM incubated for 48 hrs by sulforhodamine B assay; assay type: functional, cell-based; summary of the method: as §4
Hs-578T = assay: Growth inhibition of human Hs578T cells at 10 uM incubated for 48 hrs by sulforhodamine B assay; assay type: functional, cell-based; summary of the method: as §4
UACC-257 = assay: Growth inhibition of human UACC257 cells at 10 uM incubated for 48 hrs by sulforhodamine B assay; assay type: functional, cell-based
Summary of the method: (§5)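 NCI-60 single-dose screen at 10 µM for 48 h. Cells were grown in RPMI-1640 with 5% FBS and 2 mM L-glutamine and preincubated 24 h before compound. Time-zero plates were TCA-fixed at compound addition. After exposure, cells were TCA-fixed, stained with SRB and read at 515 nm. Percentage growth was calculated against time-zero and untreated-control absorbances.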

SN12C = assay: Growth inhibition of human SN12C cells at 10 uM incubated for 48 hrs by sulforhodamine B assay; assay type: functional, cell-based; summary of the method: as §5
Candida albicans [10] = assay: Growth inhibition of Candida albicans ATCC 10231 at 3.4 ug/ml incubated for 48 hrs under dark condition by broth microdilution method relative to control; assay type: functional; settings: ATCC 10231, 48 h, read-out: GI

SMILES	growth inhibition (GI) (CAKI-1)	inhibition of growth at 250 µg/mL (Cryptococcus neoformans [1]) [%]	MIC (Klebsiella pneumoniae [2]) [µg/mL]	growth inhibition (GI) (EKVX)	MIC (Staphylococcus aureus [3]) [µg/mL]	growth inhibition (GI) (NCI-H226)	MIC (Klebsiella pneumoniae [4]) [µg/mL]	inhibition of growth at 31.25 µg/mL (Candida albicans [5]) [%]	growth inhibition (GI) (CCRF-CEM)	growth inhibition (GI) (ACHN)	MIC (Pseudomonas aeruginosa) [µg/mL]	growth inhibition (GI) (HCT-15)	growth inhibition (GI) (Malme-3M)	growth inhibition (GI) (786-0)	growth inhibition (GI) (NCI/ADR-RES)	inhibition of growth at 7.8 µg/mL (Cryptococcus neoformans [6]) [%]	growth inhibition (GI) (SF-539)	growth inhibition (GI) (KM12)	growth inhibition (GI) (HL-60(TB))	MIC (Staphylococcus aureus [7]) [µg/mL]	also measured
COc1ccc(C2=NN(c3ccc(Cl)cc3)C(c3cccc(Nc4ccnc5cc(Cl)ccc45)c3)C2)cc1 (stereo not given)	inactive	58.2	> 1000	inactive	> 1000	inactive	> 1000	1.19	inactive	inactive	> 1000	inactive	inactive	inactive	inactive	10.1	inactive	inactive	inactive	> 1000	inhibition of growth at 62.5 µg/mL (Cryptococcus neoformans [8]): 14.1%; EC50 (Plasmodium falciparum): 44.6 µg/mL (≈ 82.6 µM); inhibition of growth at 125 µg/mL (Cryptococcus neoformans [9]): 26.7%; growth inhibition (GI) (LOX IMVI): inactive; growth inhibition (GI) (Hs-578T): inactive; growth inhibition (GI) (UACC-257): inactive; growth inhibition (GI) (SN12C): inactive; inhibition of growth at 3.4 µg/mL (Candida albicans [10]): 0%
Clc1ccc(C2=NN(c3ccc(Cl)cc3)C(c3cccc(Nc4ccnc5cc(Cl)ccc45)c3)C2)cc1 (stereo not given)	inactive	53	> 1000	inactive	> 1000	inactive	> 1000	7.02	inactive	inactive	> 1000	inactive	inactive	inactive	inactive	18.4	inactive	inactive	inactive	> 1000	inhibition of growth at 62.5 µg/mL (Cryptococcus neoformans [8]): 25.8%; EC50 (Plasmodium falciparum): 10.3 µg/mL (≈ 18.9 µM); inhibition of growth at 125 µg/mL (Cryptococcus neoformans [9]): 46%; growth inhibition (GI) (LOX IMVI): inactive; growth inhibition (GI) (Hs-578T): inactive; growth inhibition (GI) (UACC-257): inactive; growth inhibition (GI) (SN12C): inactive; inhibition of growth at 3.4 µg/mL (Candida albicans [10]): 0%
Clc1ccc(C2=NN(c3ccccc3)C(c3cccc(Nc4ccnc5cc(Cl)ccc45)c3)C2)cc1 (stereo not given)	inactive	19.8	> 1000	inactive	> 1000	inactive	> 1000	4.92	inactive	inactive	> 1000	inactive	inactive	inactive	inactive	0	inactive	inactive	inactive	> 1000	inhibition of growth at 62.5 µg/mL (Cryptococcus neoformans [8]): 0%; EC50 (Plasmodium falciparum): 11.7 µg/mL (≈ 23 µM); inhibition of growth at 125 µg/mL (Cryptococcus neoformans [9]): 14.6%; growth inhibition (GI) (LOX IMVI): inactive; growth inhibition (GI) (Hs-578T): inactive; growth inhibition (GI) (UACC-257): inactive; growth inhibition (GI) (SN12C): inactive; inhibition of growth at 3.4 µg/mL (Candida albicans [10]): 0%
Clc1ccc(C2=NN(c3cc(Cl)cc(Cl)c3)C(c3cccc(Nc4ccnc5cc(Cl)ccc45)c3)C2)cc1 (stereo not given)	inactive	8.42	> 1000	inactive	> 1000	inactive	> 1000	13.6	inactive	inactive	> 1000	inactive	inactive	inactive	inactive	0	inactive	inactive	inactive	> 1000	inhibition of growth at 62.5 µg/mL (Cryptococcus neoformans [8]): 1.2%; EC50 (Plasmodium falciparum): 11.3 µg/mL (≈ 19.6 µM); inhibition of growth at 125 µg/mL (Cryptococcus neoformans [9]): 4.65%; growth inhibition (GI) (LOX IMVI): inactive; growth inhibition (GI) (Hs-578T): inactive; growth inhibition (GI) (UACC-257): inactive; growth inhibition (GI) (SN12C): inactive; inhibition of growth at 3.4 µg/mL (Candida albicans [10]): 1.64%
COc1cc(C2=NN(c3ccc(Cl)cc3)C(c3cccc(Nc4ccnc5cc(Cl)ccc45)c3)C2)cc(OC)c1OC (stereo not given)	inactive	21.7	> 1000	inactive	> 1000	inactive	> 1000	8.05	inactive	inactive	> 1000	inactive	inactive	inactive	inactive	10.4	inactive	inactive	inactive	> 1000	inhibition of growth at 62.5 µg/mL (Cryptococcus neoformans [8]): 17.1%; EC50 (Plasmodium falciparum): 44.6 µg/mL (≈ 74.3 µM); inhibition of growth at 125 µg/mL (Cryptococcus neoformans [9]): 17.1%; growth inhibition (GI) (LOX IMVI): inactive; growth inhibition (GI) (Hs-578T): inactive; growth inhibition (GI) (UACC-257): inactive; growth inhibition (GI) (SN12C): inactive; inhibition of growth at 3.4 µg/mL (Candida albicans [10]): 2.27%
